The test system of one experiment is Mus musculus. Put plainly: Anti-angiogenesis activity in FVB mouse model assessed as inhibition of VEGF-induced tissue weight at 50 mg/kg, po qd treated for 4 to 6 hrs prior to chamber implantation and continuing for 4 days measured after 24 hrs post last dose. Type of experiment: functional, organism-based. The settings on record: time 5.0 day. The gist of the method:
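Chamber model in female FVB mice: VEGF (2 μg/mL) agar/heparin chambers s.c. in flank, oral dosing once daily starting 4-6 h before implantation and continuing 4 days; vascularized tissue harvested and weighed 24 h after final dose; 6 mice per group.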

In experiment [1] the test system is BaF3. Nature of the experiment: Antiproliferative activity against mouse BaF3 cells expressing Trp-MET assessed as cell growth inhibition measured after 72 hrs by Alamar Blue assay. The settings on record: BaF3, 72 h.
Experiment [2] concerns the target Hepatocyte growth factor receptor (Homo sapiens) (UniProt P08581). Put plainly: Inhibition of human recombinant GST-fused c-MET expressed in baculovirus expression system using poly-Glu-Tyr (4:1) as substrate measured after 10 mins in presence of gamma-[33P]-ATP by scintillation counting analysis. The gist of the method:
(§1)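 GST-fused kinase domains were expressed in baculovirus and purified on glutathione-Sepharose. 10 min at ambient temperature, stopped with EDTA. Filter binding and scintillation counting. IC50 by linear regression of percent inhibition.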

The test system of experiment [3] is BaF3. Nature of the experiment: Antiproliferative activity against mouse BaF3 cells expressing Tel-FGFR3 assessed as cell growth inhibition measured after 72 hrs by Alamar Blue assay. The settings on record: BaF3, 72 h.
Experiment [4] deals with BaF3. Put plainly: Antiproliferative activity against mouse BaF3 cells expressing KIT D816V mutant assessed as cell growth inhibition measured after 72 hrs by Alamar Blue assay. The settings on record: BaF3, 72 h.
The subject of experiment [5] is BaF3. Nature of the experiment: Antiproliferative activity against mouse BaF3 cells expressing FLT3-ITD assessed as cell growth inhibition measured after 72 hrs by Alamar Blue assay. To be noted: BaF3, 72 h.
Experiment [6] has as its system BaF3. Put plainly: Antiproliferative activity against mouse BaF3 cells assessed as cell growth inhibition measured after 72 hrs by Alamar Blue assay. The settings on record: BaF3, 72 h.
Experiment [7] relates to BaF3. Put plainly: Antiproliferative activity against mouse BaF3 cells expressing PTC3-RET assessed as cell growth inhibition measured after 72 hrs by Alamar Blue assay. The settings on record: BaF3, 72 h.
The target in experiment [8] is Fibroblast growth factor receptor 3 (Homo sapiens) (UniProt P22607). Put plainly: Inhibition of human recombinant GST-fused FGFR3 expressed in baculovirus expression system using poly-Glu-Tyr (4:1) as substrate measured after 10 mins in presence of gamma-[33P]-ATP by scintillation counting analysis. The gist of the method:
as §1

In experiment [9] the target is Cyclin-dependent kinase 1 (Homo sapiens) (UniProt P06493). Nature of the experiment: Inhibition of human recombinant GST-fused CDK1 expressed in baculovirus expression system using poly-Glu-Tyr (4:1) as substrate measured after 10 mins in presence of gamma-[33P]-ATP by scintillation counting analysis. The gist of the method: as §1
The test system of experiment [10] is BaF3. Nature of the experiment: Antiproliferative activity against mouse BaF3 cells expressing NPM-ALK assessed as cell growth inhibition measured after 72 hrs by Alamar Blue assay. The settings on record: BaF3, 72 h.
The subject of experiment [11] is BaF3. Put plainly: Antiproliferative activity against mouse BaF3 cells expressing Tel-IGF-1R assessed as cell growth inhibition measured after 72 hrs by Alamar Blue assay. To be noted: BaF3, 72 h.
Experiment [12] concerns BaF3. Put plainly: Antiproliferative activity against mouse BaF3 cells expressing Bcr-ABL assessed as cell growth inhibition measured after 72 hrs by Alamar Blue assay. To be noted: BaF3, 72 h.
Experiment [13] deals with BaF3. Nature of the experiment: Antiproliferative activity against mouse BaF3 cells expressing ERBB2 V659E mutant assessed as cell growth inhibition measured after 72 hrs by Alamar Blue assay. To be noted: BaF3, 72 h.
In experiment [14] the target is T1, Vascular endothelial growth factor receptor 2 (Homo sapiens, UniProt P35968). Put plainly: Inhibition of human recombinant GST-fused VEGFR2 kinase domain transphosphorylation expressed in baculovirus expression system using poly-Glu-Tyr (4:1) as substrate measured after 10 mins in presence of gamma-[33P]-ATP by scintillation counting analysis.
For experiment [15], the target named is T1, Vascular endothelial growth factor receptor 2. Put plainly: Inhibition of VEGF-induced human VEGFR2 autophosphorylation transfected in CHO cells measured after 2 hrs by chemiluminescence assay. Format: cell-based.
Experiment [16] concerns HUVEC. Nature of the experiment: Antiproliferative activity against VEGF-stimulated HUVEC cells assessed as cell growth inhibition measured after 24 hrs by BrdUrd incorporation based spectrophotometric analysis. To be noted: Homo sapiens.
In experiment [17] the test system is B16-BL6. Put plainly: Antitumor activity against mouse B16-BL6 cells implanted in C57BL/6jNpa mouse assessed as primary tumor growth inhibition by measuring T/C ratio at 100 mg/kg, po qd administered started on day 7 post implantation measured after 21 days. Format: functional. To be noted: time 7-21 day. The gist of the method: (§2)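 Female C57BL/6JNpa mice, 50000 B16/BL6 cells intradermally in both ear pinnae; primary tumor area (mm²) imaged days 7, 14, 21; randomized day 7 into groups of 5-6, oral dosing in PEG200 or PEG300 vehicle daily (or every 2 days) for 14 days; day 21 cervical lymph nodes weighed, metastasis lysates assayed for TIE-2 by ELISA; T/C ratios.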

For experiment [18], the system named is B16-BL6. Put plainly: Antitumor activity against mouse B16-BL6 cells implanted in C57BL/6jNpa mouse assessed as metastatic tumor growth inhibition by measuring T/C ratio at 100 mg/kg, po qd administered started on day 7 post implantation measured after 21 days relative to control. Type of experiment: functional. The settings on record: time 7-21 day. The essentials: as §2

Experiment [19] has as its system BaF3. Nature of the experiment: Antiproliferative activity against mouse BaF3 cells expressing Tel-PDGFRbeta assessed as cell growth inhibition measured after 72 hrs by Alamar Blue assay. To be noted: BaF3, 72 h.
Experiment [20] can be described thus: Antitumor activity against rat BN472 cell implanted in Brown-Norway rat assessed as tumor growth inhibition by measuring T/C ratio at 100 mg/kg, po qd measured upto 14 days. Type of experiment: functional. To be noted: time <= 14 day. The essentials: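 Female Brown-Norway rats (160-180 g) given 3 mm³ BN472 tumor fragments in mammary fat pads; at about 200 mm², randomized into groups of 7-8 and dosed orally with compound or PEG300 vehicle over 14 days; tumor growth followed, T/C computed; significance by 2-way RM-ANOVA.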

Experiment [21] deals with HUVEC. Put plainly: Antiproliferative activity against bFGF-stimulated HUVEC cells assessed as cell growth inhibition measured after 24 hrs by BrdUrd incorporation based spectrophotometric analysis. To be noted: Homo sapiens.
In experiment [22] the target is Vascular endothelial growth factor receptor 2 (Mus musculus, UniProt P35918). Nature of the experiment: Inhibition of mouse recombinant GST-fused VEGFR2 kinase domain expressed in baculovirus expression system using poly-Glu-Tyr (4:1) as substrate measured after 10 mins in presence of gamma-[33P]-ATP by scintillation counting analysis. The gist of the method: as §1

Activity calls are given as the source filed them. The rule behind the calls is not given here.

Turning to `Cc1[nH]c(/C=C2\C(=O)Nc3ccccc32)c(C)c1CCC(=O)O`, the outcome with Mus musculus was Active.
Turning to `CNC(=O)c1cc(Oc2ccc(NC(=O)Nc3ccc(Cl)c(C(F)(F)F)c3)cc2)ccn1` [SORAFENIB], the IC50 was 7.4 µM with BaF3 [1]; 2.46 µM in the experiment with BaF3 [3]; 2.8 µM in the experiment on BaF3 [4]; 0.012 µM with BaF3 [5]; > 10 µM in the experiment with BaF3 [6]; 0.078 µM with BaF3 [7]. For the same compound, the IC50 with BaF3 [10] came out at 1.01 µM; in the experiment with BaF3 [11] it was 3.68 µM; in the experiment on BaF3 [12], 5.82 µM; in the experiment on BaF3 [13], 4.21 µM. Besides, the inhibition result in experiment [2], in [8] and in experiment [9] was “Active” each time.
As for `CCN1CCN(Cc2ccc(NC(=O)Nc3ccc(Oc4cc(NC)ncn4)cc3)cc2C(F)(F)F)CC1` [AST-487], the IC50 was found to be 0.003 µM in experiment [14] and 0.23 µM in experiment [15].
`O=C(Nc1cccc(C(F)(F)F)c1)c1ccccc1NCc1ccncc1`: the half-inhibitory concentration (IC50) is > 5.5 µM in the experiment on BaF3 [1]; 0.001 µM in the experiment with HUVEC [16]; > 5.5 µM with BaF3 [3]; > 5.5 µM in the experiment with BaF3 [4]; > 5.5 µM in the experiment with BaF3 [5]; > 10 µM in the experiment on BaF3 [6]. For the same compound, the IC50 was 0.019 µM with BaF3 [19]; 2.9 µM in the experiment with BaF3 [7]; > 5.5 µM in the experiment with BaF3 [10]; > 3 µM with HUVEC [21]; 8.4 µM in the experiment on BaF3 [11]; 0.055 µM in experiment [22]. Moreover, the half-maximal inhibitory concentration (IC50) in the experiment with BaF3 [12] is > 5.5 µM; in the experiment with BaF3 [13], 5.6 µM. Also, the T/C in the experiment with B16-BL6 [17] came out at 0.35; in the experiment with B16-BL6 [18] it was 0.17; in [20], 0.37.

(Values after ChEMBL document CHEMBL5252510, “A Novel Potent Oral Series of VEGFR2 Inhibitors Abrogate Tumor Growth by Inhibiting Angiogenesis” (J Med Chem, 2016).)
